Laboratory results from ChEMBL document CHEMBL1153113, “Discovery of potent, selective, and orally bioavailable PDE5 inhibitor: Methyl-4-(3-chloro-4-methoxybenzylamino)-8-(2-hydroxyethyl)-7-methoxyquinazolin-6-ylmethylcarbamate (CKD 533)” (Bioorg Med Chem Lett, 2010).
The source made the active and inactive calls. No cut-off for these calls is given here.

Tests used:
[1] = target: T1, Rod cGMP-specific 3',5'-cyclic phosphodiesterase subunit alpha (Bos taurus, UniProt P11541); assay: Inhibition of bovine retina PDE6
T1 sequence (P11541 whole entry): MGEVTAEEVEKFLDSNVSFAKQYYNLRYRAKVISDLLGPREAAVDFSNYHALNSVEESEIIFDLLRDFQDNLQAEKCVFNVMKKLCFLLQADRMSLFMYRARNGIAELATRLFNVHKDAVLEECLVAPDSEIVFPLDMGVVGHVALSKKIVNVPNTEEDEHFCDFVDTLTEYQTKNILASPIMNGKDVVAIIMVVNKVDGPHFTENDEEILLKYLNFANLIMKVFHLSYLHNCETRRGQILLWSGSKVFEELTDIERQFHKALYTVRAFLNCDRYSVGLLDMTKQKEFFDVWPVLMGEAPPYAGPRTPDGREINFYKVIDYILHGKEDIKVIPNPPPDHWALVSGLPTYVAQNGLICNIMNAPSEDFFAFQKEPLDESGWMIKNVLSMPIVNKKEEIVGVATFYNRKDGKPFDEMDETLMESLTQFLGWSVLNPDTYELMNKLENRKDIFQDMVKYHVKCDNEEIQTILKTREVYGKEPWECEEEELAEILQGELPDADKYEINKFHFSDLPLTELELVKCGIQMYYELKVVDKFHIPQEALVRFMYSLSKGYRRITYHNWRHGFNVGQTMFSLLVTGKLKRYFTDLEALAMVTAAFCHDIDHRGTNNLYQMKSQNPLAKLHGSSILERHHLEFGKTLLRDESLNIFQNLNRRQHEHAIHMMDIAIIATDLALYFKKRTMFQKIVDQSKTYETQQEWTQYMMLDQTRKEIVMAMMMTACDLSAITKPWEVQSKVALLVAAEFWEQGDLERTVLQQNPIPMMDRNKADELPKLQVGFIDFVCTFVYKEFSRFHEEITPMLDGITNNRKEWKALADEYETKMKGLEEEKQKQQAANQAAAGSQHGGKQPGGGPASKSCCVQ

[2] = Metabolic stability in human liver microsomes assessed as compound remaining after 1 hr; assay type: ADME, Microsome; details: read-out: Stability
Procedure, shortened: (§1)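 Liver microsomes (human, rat or rabbit) incubated with compound (5) in pH 7.4 phosphate buffer with an NADPH-regenerating system (2.5 mM MgCl2, 2.5 mM glucose-6-phosphate, 1 mM NADP, 1 U/ml G6P dehydrogenase) at 37 °C for 1 h. Human microsomes at 1.25 mg/ml. Read-out was % parent remaining; metabolites analysed by LC/MS.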

[3] = target: cGMP-specific 3',5'-cyclic phosphodiesterase (Bos taurus, UniProt Q28156); assay: Inhibition of bovine platelet PDE5
[4] = target: Dual 3',5'-cyclic-AMP and -GMP phosphodiesterase 11A (Homo sapiens, UniProt Q9HCR9); assay: Inhibition of human recombinant PDE11
Dual 3',5'-cyclic-AMP and -GMP phosphodiesterase 11A, sequence (Q9HCR9 whole entry): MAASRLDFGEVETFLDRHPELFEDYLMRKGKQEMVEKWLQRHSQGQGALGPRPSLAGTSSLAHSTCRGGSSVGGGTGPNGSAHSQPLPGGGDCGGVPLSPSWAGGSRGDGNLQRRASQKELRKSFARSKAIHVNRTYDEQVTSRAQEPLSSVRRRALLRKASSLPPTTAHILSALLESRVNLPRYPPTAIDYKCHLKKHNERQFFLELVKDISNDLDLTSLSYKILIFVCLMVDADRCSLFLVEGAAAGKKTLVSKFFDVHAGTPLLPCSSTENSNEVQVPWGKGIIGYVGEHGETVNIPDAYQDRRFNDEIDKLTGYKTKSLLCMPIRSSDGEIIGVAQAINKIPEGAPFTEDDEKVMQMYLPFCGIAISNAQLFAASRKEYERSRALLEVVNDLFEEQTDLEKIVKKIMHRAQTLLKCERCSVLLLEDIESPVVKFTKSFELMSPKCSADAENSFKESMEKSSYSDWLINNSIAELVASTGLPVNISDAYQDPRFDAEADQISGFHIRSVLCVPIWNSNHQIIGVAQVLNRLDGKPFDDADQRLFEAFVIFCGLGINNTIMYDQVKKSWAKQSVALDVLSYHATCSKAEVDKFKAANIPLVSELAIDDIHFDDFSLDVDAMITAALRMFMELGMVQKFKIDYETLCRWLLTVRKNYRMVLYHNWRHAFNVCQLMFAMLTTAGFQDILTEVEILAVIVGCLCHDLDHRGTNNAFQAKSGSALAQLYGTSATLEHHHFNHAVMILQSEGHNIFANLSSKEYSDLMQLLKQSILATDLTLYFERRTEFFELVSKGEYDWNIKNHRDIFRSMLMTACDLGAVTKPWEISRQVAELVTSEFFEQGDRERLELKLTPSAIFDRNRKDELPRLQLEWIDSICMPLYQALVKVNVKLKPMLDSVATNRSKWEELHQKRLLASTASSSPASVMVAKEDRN

[5] = Metabolic stability in rabbit liver microsomes assessed as compound remaining after 1 hr; assay type: ADME, Oryctolagus cuniculus, Microsome; details: read-out: Stability; procedure, shortened: as §1
[6] = Metabolic stability in rat liver microsomes assessed as compound remaining after 1 hr; assay type: ADME, Microsome; details: read-out: Stability; procedure, shortened: as §1
Liver microsomes = assay: Metabolic stability in human liver microsomes; assay type: ADME, Microsome; procedure, shortened: as §1
Oryctolagus cuniculus [7] = assay: Inhibition of erectile dysfunction in New Zealand white rabbit assessed as induction of SNP-potentiated penile erection at 3 mg/kg, po after 2 hrs; assay type: functional, organism-based; parameters: dose 3 mg/kg
Procedure, shortened: (§2)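 Conscious New Zealand white rabbits, 3–4 kg, n = 4. Compound given orally, dissolved in distilled water. SNP (0.1 mg/kg in saline) injected 2 h later. Penile length (covered plus mucosa area) measured in cm with sliding calipers over a total of 2 h after dosing.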

[8] = Inhibition of bovine heart PDE1; parameters: species or system Bos taurus
Procedure, shortened: (§3)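 Enzyme sources: PDE1 from bovine heart, PDE2 from bovine heart, PDE3 from bovine platelet, PDE4 human recombinant, PDE6 from bovine retina, PDE11 human recombinant. IC50 values are the mean of more than 2 determinations.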

Phosphodiesterase 4 = Phosphodiesterase 4 (Homo sapiens, UniProt P27815+Q08499+Q07343+Q08493); assay: Inhibition of human recombinant PDE4; assay type: protein assay; procedure, shortened: as §3
[9] = Cytotoxicity against mouse L5178Y cells; assay type: cell-based
[10] = Inhibition of bovine heart PDE2; parameters: species or system Bos taurus; procedure, shortened: as §3
[11] = Aqueous solubility of the compound; assay type: physicochemical; details: aqueous medium
[12] = Permeability across human Caco-2 cells; assay type: ADME, cell-based; details: read-out: permeability
hERG (KCNH2) = hERG (KCNH2) (Homo sapiens, UniProt Q12809); assay: Inhibition of human ERG at 10 uM
hERG (KCNH2), sequence (Q12809 whole entry): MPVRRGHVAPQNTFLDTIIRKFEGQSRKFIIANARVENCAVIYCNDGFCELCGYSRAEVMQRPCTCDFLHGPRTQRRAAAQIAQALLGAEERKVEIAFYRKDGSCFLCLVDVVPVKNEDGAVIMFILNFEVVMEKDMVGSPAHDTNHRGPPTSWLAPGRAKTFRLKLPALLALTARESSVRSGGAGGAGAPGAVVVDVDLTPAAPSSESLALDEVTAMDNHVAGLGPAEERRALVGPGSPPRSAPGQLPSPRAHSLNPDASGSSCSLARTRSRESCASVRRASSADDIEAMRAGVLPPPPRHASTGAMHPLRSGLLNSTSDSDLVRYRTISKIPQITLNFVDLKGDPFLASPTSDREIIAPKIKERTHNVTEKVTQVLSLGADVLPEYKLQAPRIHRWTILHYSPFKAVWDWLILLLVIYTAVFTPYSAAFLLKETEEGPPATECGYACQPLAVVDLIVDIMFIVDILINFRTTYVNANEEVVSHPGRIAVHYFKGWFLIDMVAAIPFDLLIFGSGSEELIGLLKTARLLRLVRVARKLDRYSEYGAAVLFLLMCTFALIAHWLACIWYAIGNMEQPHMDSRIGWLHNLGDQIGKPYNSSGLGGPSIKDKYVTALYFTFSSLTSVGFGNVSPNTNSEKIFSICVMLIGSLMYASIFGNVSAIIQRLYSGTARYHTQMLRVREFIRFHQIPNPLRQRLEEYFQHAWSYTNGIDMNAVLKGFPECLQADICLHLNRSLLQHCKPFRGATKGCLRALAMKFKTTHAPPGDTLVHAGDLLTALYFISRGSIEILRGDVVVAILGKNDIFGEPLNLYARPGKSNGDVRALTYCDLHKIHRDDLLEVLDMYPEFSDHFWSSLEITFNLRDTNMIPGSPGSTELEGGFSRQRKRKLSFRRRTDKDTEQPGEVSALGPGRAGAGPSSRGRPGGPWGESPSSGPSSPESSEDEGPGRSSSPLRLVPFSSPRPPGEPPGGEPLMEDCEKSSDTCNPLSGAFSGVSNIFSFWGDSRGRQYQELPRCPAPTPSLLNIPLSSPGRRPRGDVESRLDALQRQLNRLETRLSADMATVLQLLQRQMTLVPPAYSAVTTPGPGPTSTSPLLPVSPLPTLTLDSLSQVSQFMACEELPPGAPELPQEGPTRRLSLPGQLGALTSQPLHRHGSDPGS

[13] = Inhibition of bovine platelet PDE3; parameters: species or system Bos taurus; procedure, shortened: as §3
Oryctolagus cuniculus [14] = assay: Inhibition of erectile dysfunction in New Zealand white rabbit assessed as induction of SNP-potentiated penile erection at 0.3 mg/kg, po after 2 hrs; assay type: functional, organism-based; parameters: dose 0.3 mg/kg; procedure, shortened: as §2
[15] = Tmax in rabbit at 10 mg/kg, po; assay type: ADME, organism-based, Oryctolagus cuniculus; parameters: dose 10 mg/kg, route oral; details: in vivo
Procedure, shortened: (§4)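 Oral dosing at 10 mg/kg in 0.5% Tween 80, given as the HCl salt, with n = 4 animals per species. Plasma PK parameters were determined: Tmax, Cmax, half-life and AUClast.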

[16] = AUClast in rat at 10 mg/kg, po; assay type: ADME, organism-based; parameters: time 0 - last, dose 10 mg/kg, route oral; details: plasma; procedure, shortened: as §4
[17] = Half life in rat at 10 mg/kg, po; assay type: ADME, organism-based; parameters: dose 10 mg/kg, route oral; details: in vivo; procedure, shortened: as §4
[18] = Half life in rabbit at 10 mg/kg, po; assay type: ADME, organism-based, Oryctolagus cuniculus; parameters: dose 10 mg/kg, route oral; details: in vivo; procedure, shortened: as §4
[19] = Cmax in rabbit at 10 mg/kg, po; assay type: ADME, organism-based, Oryctolagus cuniculus; parameters: dose 10 mg/kg, route oral; details: in vivo; procedure, shortened: as §4
[20] = Cmax in rat at 10 mg/kg, po; assay type: ADME, organism-based; parameters: dose 10 mg/kg, route oral; details: in vivo; procedure, shortened: as §4
[21] = Tmax in rat at 10 mg/kg, po; assay type: ADME, organism-based; parameters: dose 10 mg/kg, route oral; details: in vivo; procedure, shortened: as §4
[22] = AUClast in rabbit at 10 mg/kg, po; assay type: ADME, organism-based, Oryctolagus cuniculus; parameters: time 0 - last, dose 10 mg/kg, route oral; details: plasma; procedure, shortened: as §4

| SMILES | IC50 [1] [nM] | remaining at 1 h [2] [%] | IC50 [3] [nM] | IC50 [4] [nM] | also measured |
| --- | --- | --- | --- | --- | --- |
| COc1ccc(CNc2ncnc3c(CCO)c(OC)c(N(C)C(=O)C(C)C)cc23)cc1Cl | 1100 | 4.8 | 3 |  |  |
| CCC(=O)N(CC)c1cc2c(NCc3ccc(OC)c(Cl)c3)ncnc2c(CCO)c1OC |  | 5.5 | 1 |  |  |
| COc1ccc(CNc2ncnc3c(CCO)c(OC)c(N(C)C(=O)C4CC4)cc23)cc1Cl | 340 | 25 | 1 |  |  |
| COC(=O)Nc1cc2c(NCc3ccc(OC)c(Cl)c3)ncnc2c(CCO)c1OC | 710 | 72 | 3 | 5700 |  |
| CCC(=O)Nc1cc2c(NCc3ccc(OC)c(Cl)c3)ncnc2c(CCO)c1OC |  | 3 |  |  | remaining at 1 h [5]: 85%; remaining at 1 h [6]: 96% |
| COc1ccc(CNc2ncnc3c(CCO)c(OC)c(NS(C)(=O)=O)cc23)cc1Cl |  |  | 11 |  | Stability (Liver microsomes): Unstable |
| COc1ccc(CNc2ncnc3c(CCO)c(OC)c(NS(=O)(=O)N(C)C)cc23)cc1Cl | 7950 |  | 12 |  | Stability (Liver microsomes): Unstable |
| CN1CC(=O)N2[C@H](c3ccc4c(c3)OCO4)c3[nH]c4ccccc4c3C[C@@H]2C1=O | 3000 |  |  |  | inhibition (Oryctolagus cuniculus [7]): Active |
| COC(=O)N(C)c1cc2c(NCc3ccc(OC)c(Cl)c3)ncnc2c(CCO)c1OC [listing 1 of 2 here] | 140 | 85 | 0.6 | 12000 | IC50 [8]: 12000 nM; IC50 (Phosphodiesterase 4): 84000 nM; CC50 [9]: 85000 nM; IC50 [10]: 32000 nM; solubility [11]: > 2000 µg/mL; Papp [12]: 35 ×10⁻⁶ cm/s; inhibition at 10 µM (hERG (KCNH2)): < 20%; IC50 [13]: 43000 nM |
| CCC(=O)N(C)c1cc2c(NCc3ccc(OC)c(Cl)c3)ncnc2c(CCO)c1OC | 320 | 16 | 1 | 5200 | remaining at 1 h [5]: > 90%; remaining at 1 h [6]: > 90%; inhibition (Oryctolagus cuniculus [7]): Active; Papp [12]: 17 ×10⁻⁶ cm/s |
| COC(=O)N(C)c1cc2c(NCc3ccc(OC)c(Cl)c3)ncnc2c(CCO)c1OC [listing 2 of 2 here] |  |  |  |  | inhibition (Oryctolagus cuniculus [14]): Active |
| COC(=O)N(C)c1cc2c(NCc3ccc(OC)c(Cl)c3)ncnc2c(CCO)c1OC.Cl |  |  |  |  | Tmax [15]: 2.4 h; AUC(0-t) [16]: 540 ng·h/mL; half-life [17]: 2.25 h; half-life [18]: 4.2 h; Cmax [19]: 870 ng/mL; Cmax [20]: 420 ng/mL; Tmax [21]: 0.2 h; AUC(0-t) [22]: 2760 ng·h/mL |
| CCOC(=O)Nc1cc2c(NCc3ccc(OC)c(Cl)c3)ncnc2c(CCO)c1OC | 600 |  | 17 | 5000 |  |
